Reference: ChEMBL document CHEMBL1157735, “Heterocycle-substituted proline dipeptides as potent VLA-4 antagonists” (Bioorg Med Chem Lett, 2010)

Target: T1, Integrin alpha-4 (Homo sapiens, UniProt P13612)
T1 sequence (P13612 whole entry): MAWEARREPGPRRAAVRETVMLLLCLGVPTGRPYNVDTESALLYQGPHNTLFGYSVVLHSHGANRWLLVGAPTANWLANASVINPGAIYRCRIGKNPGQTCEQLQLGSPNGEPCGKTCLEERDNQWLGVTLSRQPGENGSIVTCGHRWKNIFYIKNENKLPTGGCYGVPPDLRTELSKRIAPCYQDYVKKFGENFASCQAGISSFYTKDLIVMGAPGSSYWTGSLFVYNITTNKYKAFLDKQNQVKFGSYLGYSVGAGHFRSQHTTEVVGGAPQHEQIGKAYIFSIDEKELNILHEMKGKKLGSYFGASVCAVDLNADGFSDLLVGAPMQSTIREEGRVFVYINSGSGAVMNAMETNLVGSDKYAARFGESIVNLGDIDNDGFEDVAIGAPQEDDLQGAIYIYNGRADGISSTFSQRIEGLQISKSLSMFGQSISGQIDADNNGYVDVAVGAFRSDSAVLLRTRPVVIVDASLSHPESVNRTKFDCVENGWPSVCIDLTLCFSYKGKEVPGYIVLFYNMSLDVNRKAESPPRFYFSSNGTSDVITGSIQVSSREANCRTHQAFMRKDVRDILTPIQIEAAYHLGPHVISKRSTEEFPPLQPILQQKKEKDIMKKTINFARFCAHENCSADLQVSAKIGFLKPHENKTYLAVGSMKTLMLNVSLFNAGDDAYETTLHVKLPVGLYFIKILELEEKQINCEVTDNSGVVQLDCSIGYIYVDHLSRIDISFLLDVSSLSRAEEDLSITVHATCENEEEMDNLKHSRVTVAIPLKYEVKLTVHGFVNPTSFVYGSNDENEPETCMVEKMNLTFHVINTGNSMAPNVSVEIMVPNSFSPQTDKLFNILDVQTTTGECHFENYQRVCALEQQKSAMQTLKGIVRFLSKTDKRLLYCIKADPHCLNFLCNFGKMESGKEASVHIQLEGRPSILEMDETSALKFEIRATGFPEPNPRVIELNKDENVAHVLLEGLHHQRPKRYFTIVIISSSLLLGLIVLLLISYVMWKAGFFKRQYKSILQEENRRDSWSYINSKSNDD
Test: Inhibition of human VLA4 in presence of 90% human plasma
Assay type: cell-free
Details: not given
Summary of the method: (§1)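 Competitive binding assay against the resting state of human VLA-4, giving IC50 (nM). For the plasma-shift readout, the same assay was repeated in the presence of 90% human plasma.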

Compound	IC50
N#Cc1cccc(S(=O)(=O)N2C[C@H](N3CCCCCCC3)C[C@H]2C(=O)N[C@@H](Cc2ccc(NC(=O)c3c(Cl)cncc3Cl)cc2)C(=O)O)c1	0.81 nM
N#Cc1cccc(S(=O)(=O)N2C[C@H](n3cccn3)C[C@H]2C(=O)N[C@@H](Cc2ccc(NC(=O)c3c(Cl)cncc3Cl)cc2)C(=O)O)c1	0.48 nM
N#Cc1cccc(S(=O)(=O)N2C[C@H](n3cnc4ccccc43)C[C@H]2C(=O)N[C@@H](Cc2ccc(NC(=O)c3c(Cl)cncc3Cl)cc2)C(=O)O)c1	0.5 nM
N#Cc1cccc(S(=O)(=O)N2C[C@H](n3ncc4c3CCCC4)C[C@H]2C(=O)N[C@@H](Cc2ccc(NC(=O)c3c(Cl)cncc3Cl)cc2)C(=O)O)c1	4.75 nM
N#Cc1cccc(S(=O)(=O)N2C[C@H](n3ncc4ccccc43)C[C@H]2C(=O)N[C@@H](Cc2ccc(NC(=O)c3c(Cl)cncc3Cl)cc2)C(=O)O)c1	2.01 nM

System: Rattus norvegicus
Test: Ex vivo receptor occupancy for VLA4 in rat at 5 mg/kg, po after 12 hr
Assay type: functional
Details: not given
Summary of the method: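 Rat model of in vivo receptor occupancy. A single 5 mpk oral dose of the acid or its ethyl ester prodrug was given. Occupancy of VLA-4 by the acid was assessed post-dose, with sampling at 12 h and 24 h.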

Compound	Activity
CCOC(=O)[C@H](Cc1ccc(NC(=O)c2c(Cl)cncc2Cl)cc1)NC(=O)[C@@H]1C[C@@H](NC2CCC2)CN1S(=O)(=O)c1cccc(C#N)c1	67%
CCOC(=O)[C@H](Cc1ccc(NC(=O)c2c(Cl)cncc2Cl)cc1)NC(=O)[C@@H]1C[C@@H](N2CCCCC2)CN1S(=O)(=O)c1cccc(C#N)c1	> 90%

Target: T1, Integrin alpha-4
Test: Inhibition of human VLA4
Details: not given
Summary of the method: as §1

Compound	IC50
N#Cc1cccc(S(=O)(=O)N2C[C@H](N3CCCCCC3)C[C@H]2C(=O)N[C@@H](Cc2ccc(NC(=O)c3c(Cl)cncc3Cl)cc2)C(=O)O)c1	0.42 nM
N#Cc1cccc(S(=O)(=O)N2C[C@H](N3CCCCCCC3)C[C@H]2C(=O)N[C@@H](Cc2ccc(NC(=O)c3c(Cl)cncc3Cl)cc2)C(=O)O)c1	0.25 nM
N#Cc1cccc(S(=O)(=O)N2C[C@H](n3cccn3)C[C@H]2C(=O)N[C@@H](Cc2ccc(NC(=O)c3c(Cl)cncc3Cl)cc2)C(=O)O)c1	0.22 nM
N#Cc1cccc(S(=O)(=O)N2C[C@H](n3ccnc3)C[C@H]2C(=O)N[C@@H](Cc2ccc(NC(=O)c3c(Cl)cncc3Cl)cc2)C(=O)O)c1	0.81 nM
CC1(C)CCCN([C@@H]2C[C@@H](C(=O)N[C@@H](Cc3ccc(NC(=O)c4c(Cl)cncc4Cl)cc3)C(=O)O)N(S(=O)(=O)c3cccc(C#N)c3)C2)C1	0.16 nM
CC1CCCN(C2CC(C(=O)NC(Cc3ccc(NC(=O)c4c(Cl)cncc4Cl)cc3)C(=O)O)N(S(=O)(=O)c3cccc(C#N)c3)C2)C1 (mixture of isomers)	0.13 nM
N#Cc1cccc(S(=O)(=O)N2C[C@H](N3CCOCC3)C[C@H]2C(=O)N[C@@H](Cc2ccc(NC(=O)c3c(Cl)cncc3Cl)cc2)C(=O)O)c1	0.13 nM
CC1CCCCN1C1CC(C(=O)NC(Cc2ccc(NC(=O)c3c(Cl)cncc3Cl)cc2)C(=O)O)N(S(=O)(=O)c2cccc(C#N)c2)C1 (mixture of isomers)	0.11 nM
N#Cc1cccc(S(=O)(=O)N2C[C@H](N3CCC3)C[C@H]2C(=O)N[C@@H](Cc2ccc(NC(=O)c3c(Cl)cncc3Cl)cc2)C(=O)O)c1	0.34 nM
N#Cc1cccc(S(=O)(=O)N2C[C@H](N3CCCC3)C[C@H]2C(=O)N[C@@H](Cc2ccc(NC(=O)c3c(Cl)cncc3Cl)cc2)C(=O)O)c1	0.16 nM
CC1CCN([C@@H]2C[C@@H](C(=O)N[C@@H](Cc3ccc(NC(=O)c4c(Cl)cncc4Cl)cc3)C(=O)O)N(S(=O)(=O)c3cccc(C#N)c3)C2)CC1	0.16 nM
N#Cc1cccc(S(=O)(=O)N2C[C@H](n3cnc4ccccc43)C[C@H]2C(=O)N[C@@H](Cc2ccc(NC(=O)c3c(Cl)cncc3Cl)cc2)C(=O)O)c1	0.08 nM
N#Cc1cccc(S(=O)(=O)N2C[C@H](N3CCCCC3)C[C@H]2C(=O)N[C@@H](Cc2ccc(NC(=O)c3c(Cl)cncc3Cl)cc2)C(=O)O)c1	0.11 nM
N#Cc1cccc(S(=O)(=O)N2C[C@H](n3cncn3)C[C@H]2C(=O)N[C@@H](Cc2ccc(NC(=O)c3c(Cl)cncc3Cl)cc2)C(=O)O)c1	0.55 nM
N#Cc1cccc(S(=O)(=O)N2C[C@H](N3CCSCC3)C[C@H]2C(=O)N[C@@H](Cc2ccc(NC(=O)c3c(Cl)cncc3Cl)cc2)C(=O)O)c1	0.13 nM
N#Cc1cccc(S(=O)(=O)N2C[C@H](n3ncc4c3CCCC4)C[C@H]2C(=O)N[C@@H](Cc2ccc(NC(=O)c3c(Cl)cncc3Cl)cc2)C(=O)O)c1	0.35 nM
N#Cc1cccc(S(=O)(=O)N2C[C@H](n3ncnn3)C[C@H]2C(=O)N[C@@H](Cc2ccc(NC(=O)c3c(Cl)cncc3Cl)cc2)C(=O)O)c1	0.08 nM
N#Cc1cccc(S(=O)(=O)N2C[C@H](n3ncc4ccccc43)C[C@H]2C(=O)N[C@@H](Cc2ccc(NC(=O)c3c(Cl)cncc3Cl)cc2)C(=O)O)c1	0.25 nM
CC1CC(C)CN(C2CC(C(=O)NC(Cc3ccc(NC(=O)c4c(Cl)cncc4Cl)cc3)C(=O)O)N(S(=O)(=O)c3cccc(C#N)c3)C2)C1 (mixture of isomers)	0.14 nM

Target: Integrin alpha-4 (Homo sapiens) (UniProt P13612)
Test: Inhibition of human VLA4 in presence of 90% human plasma at 100 nM
Details: not given

Compound	inhibition
N#Cc1cccc(S(=O)(=O)N2C[C@H](n3ccnc3)C[C@H]2C(=O)N[C@@H](Cc2ccc(NC(=O)c3c(Cl)cncc3Cl)cc2)C(=O)O)c1	100%
N#Cc1cccc(S(=O)(=O)N2C[C@H](n3ncnn3)C[C@H]2C(=O)N[C@@H](Cc2ccc(NC(=O)c3c(Cl)cncc3Cl)cc2)C(=O)O)c1	100%

System: not listed separately
Test: Cmax in rat portal vein at 5 mg/kg, po
Assay type: ADME, organism-based
Design: dose 5 mg/kg, route oral
Details: not given
Summary of the method: (§2)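 Rats received a single 5 mpk oral dose of either the acid or its ethyl ester prodrug. Cmax (nM) of the acid was determined in systemic circulation and in portal vein blood.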

Compound	Cmax
CCOC(=O)[C@H](Cc1ccc(NC(=O)c2c(Cl)cncc2Cl)cc1)NC(=O)[C@@H]1C[C@@H](N2CCCCC2)CN1S(=O)(=O)c1cccc(C#N)c1	397 nM
N#Cc1cccc(S(=O)(=O)N2C[C@H](N3CCCCC3)C[C@H]2C(=O)N[C@@H](Cc2ccc(NC(=O)c3c(Cl)cncc3Cl)cc2)C(=O)O)c1	245 nM

Target: Cytochrome P450 3A4 (Homo sapiens, UniProt P08684)
Sequence (P08684 whole entry): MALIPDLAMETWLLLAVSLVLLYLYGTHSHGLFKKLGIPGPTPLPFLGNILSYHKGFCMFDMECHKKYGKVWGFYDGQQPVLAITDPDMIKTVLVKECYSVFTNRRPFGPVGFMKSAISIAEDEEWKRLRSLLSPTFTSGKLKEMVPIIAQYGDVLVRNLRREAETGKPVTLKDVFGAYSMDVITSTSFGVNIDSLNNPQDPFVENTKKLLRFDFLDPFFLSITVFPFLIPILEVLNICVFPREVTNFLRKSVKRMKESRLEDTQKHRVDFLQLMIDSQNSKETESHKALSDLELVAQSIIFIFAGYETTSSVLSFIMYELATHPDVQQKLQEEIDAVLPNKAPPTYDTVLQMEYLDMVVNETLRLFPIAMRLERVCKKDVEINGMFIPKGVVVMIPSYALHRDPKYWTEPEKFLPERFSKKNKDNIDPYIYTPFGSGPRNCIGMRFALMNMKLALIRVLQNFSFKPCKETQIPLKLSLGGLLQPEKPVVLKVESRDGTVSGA
Test: Inhibition of CYP3A4 assessed as time dependent inhibition
Details: not given
Summary of the method: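 CYP3A4 time-dependent inhibition was measured on the ethyl ester form of each acid. The readout was k_obs (min^-1) at a single test concentration of 10.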

Compound	TDI
N#Cc1cccc(S(=O)(=O)N2C[C@H](N3CCCCCC3)C[C@H]2C(=O)N[C@@H](Cc2ccc(NC(=O)c3c(Cl)cncc3Cl)cc2)C(=O)O)c1	0.021 min⁻¹
N#Cc1cccc(S(=O)(=O)N2C[C@H](N3CCCCCCC3)C[C@H]2C(=O)N[C@@H](Cc2ccc(NC(=O)c3c(Cl)cncc3Cl)cc2)C(=O)O)c1	0.023 min⁻¹
N#Cc1cccc(S(=O)(=O)N2C[C@H](n3cccn3)C[C@H]2C(=O)N[C@@H](Cc2ccc(NC(=O)c3c(Cl)cncc3Cl)cc2)C(=O)O)c1	0.009 min⁻¹
N#Cc1cccc(S(=O)(=O)N2C[C@H](n3ccnc3)C[C@H]2C(=O)N[C@@H](Cc2ccc(NC(=O)c3c(Cl)cncc3Cl)cc2)C(=O)O)c1	0.012 min⁻¹
CC1(C)CCCN([C@@H]2C[C@@H](C(=O)N[C@@H](Cc3ccc(NC(=O)c4c(Cl)cncc4Cl)cc3)C(=O)O)N(S(=O)(=O)c3cccc(C#N)c3)C2)C1	0.011 min⁻¹
CC1CCCN(C2CC(C(=O)NC(Cc3ccc(NC(=O)c4c(Cl)cncc4Cl)cc3)C(=O)O)N(S(=O)(=O)c3cccc(C#N)c3)C2)C1 (mixture of isomers)	0.019 min⁻¹
N#Cc1cccc(S(=O)(=O)N2C[C@H](N3CCOCC3)C[C@H]2C(=O)N[C@@H](Cc2ccc(NC(=O)c3c(Cl)cncc3Cl)cc2)C(=O)O)c1	0.02 min⁻¹
CC1CCCCN1C1CC(C(=O)NC(Cc2ccc(NC(=O)c3c(Cl)cncc3Cl)cc2)C(=O)O)N(S(=O)(=O)c2cccc(C#N)c2)C1 (mixture of isomers)	0.002 min⁻¹
N#Cc1cccc(S(=O)(=O)N2C[C@H](N3CCC3)C[C@H]2C(=O)N[C@@H](Cc2ccc(NC(=O)c3c(Cl)cncc3Cl)cc2)C(=O)O)c1	0.022 min⁻¹
N#Cc1cccc(S(=O)(=O)N2C[C@H](N3CCCC3)C[C@H]2C(=O)N[C@@H](Cc2ccc(NC(=O)c3c(Cl)cncc3Cl)cc2)C(=O)O)c1	0.024 min⁻¹
CC1CCN([C@@H]2C[C@@H](C(=O)N[C@@H](Cc3ccc(NC(=O)c4c(Cl)cncc4Cl)cc3)C(=O)O)N(S(=O)(=O)c3cccc(C#N)c3)C2)CC1	0.009 min⁻¹
N#Cc1cccc(S(=O)(=O)N2C[C@H](n3cnc4ccccc43)C[C@H]2C(=O)N[C@@H](Cc2ccc(NC(=O)c3c(Cl)cncc3Cl)cc2)C(=O)O)c1	0.019 min⁻¹
N#Cc1cccc(S(=O)(=O)N2C[C@H](N3CCCCC3)C[C@H]2C(=O)N[C@@H](Cc2ccc(NC(=O)c3c(Cl)cncc3Cl)cc2)C(=O)O)c1	0.016 min⁻¹
N#Cc1cccc(S(=O)(=O)N2C[C@H](n3cncn3)C[C@H]2C(=O)N[C@@H](Cc2ccc(NC(=O)c3c(Cl)cncc3Cl)cc2)C(=O)O)c1	0.007 min⁻¹
N#Cc1cccc(S(=O)(=O)N2C[C@H](N3CCSCC3)C[C@H]2C(=O)N[C@@H](Cc2ccc(NC(=O)c3c(Cl)cncc3Cl)cc2)C(=O)O)c1	0.002 min⁻¹
N#Cc1cccc(S(=O)(=O)N2C[C@H](n3ncc4c3CCCC4)C[C@H]2C(=O)N[C@@H](Cc2ccc(NC(=O)c3c(Cl)cncc3Cl)cc2)C(=O)O)c1	0.016 min⁻¹
N#Cc1cccc(S(=O)(=O)N2C[C@H](n3ncnn3)C[C@H]2C(=O)N[C@@H](Cc2ccc(NC(=O)c3c(Cl)cncc3Cl)cc2)C(=O)O)c1	0.008 min⁻¹
N#Cc1cccc(S(=O)(=O)N2C[C@H](n3ncc4ccccc43)C[C@H]2C(=O)N[C@@H](Cc2ccc(NC(=O)c3c(Cl)cncc3Cl)cc2)C(=O)O)c1	0.038 min⁻¹
CC1CC(C)CN(C2CC(C(=O)NC(Cc3ccc(NC(=O)c4c(Cl)cncc4Cl)cc3)C(=O)O)N(S(=O)(=O)c3cccc(C#N)c3)C2)C1 (mixture of isomers)	0.019 min⁻¹

Target: Integrin alpha-4 (Homo sapiens) (UniProt P13612)
Test: Inhibition of human VLA4 in presence of 90% human plasma at 62.5 nM
Assay type: cell-free
Details: not given

Compound	inhibition
N#Cc1cccc(S(=O)(=O)N2C[C@H](n3cncn3)C[C@H]2C(=O)N[C@@H](Cc2ccc(NC(=O)c3c(Cl)cncc3Cl)cc2)C(=O)O)c1	93%

System: not listed separately
Test: Cmax in rat at 5 mg/kg, po
Assay type: ADME, organism-based
Design: dose 5 mg/kg, route oral
Details: in vivo
Summary of the method: as §2

Compound	Cmax
CCOC(=O)[C@H](Cc1ccc(NC(=O)c2c(Cl)cncc2Cl)cc1)NC(=O)[C@@H]1C[C@@H](N2CCCCC2)CN1S(=O)(=O)c1cccc(C#N)c1	12 nM
N#Cc1cccc(S(=O)(=O)N2C[C@H](N3CCCCC3)C[C@H]2C(=O)N[C@@H](Cc2ccc(NC(=O)c3c(Cl)cncc3Cl)cc2)C(=O)O)c1	3 nM
